Screens deposited in PubChem by The Scripps Research Institute Molecular Screening Center.
OX1R antag-1: OX1R (HCRTR1) antagonists, primary screen, fluorescence, CHO/OX1R cells, Fluo-8 calcium, orexin A. Orexin/Hypocretin receptor type 1 (Homo sapiens), O43613. Fluo-8 calcium fluorescence. inhibition, % at 5 µM. 330,000 compounds, 0.43% hits. AID 434989, 2010;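 active = inhibition above its plate's threshold, mean inhibition of all tested compounds on the plate plus 3 SD, cut at about 37% in these data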;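 note: 0% = orexin A challenge wells and 100% = SB-334867-A antagonist wells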
Target sequence (O43613 whole entry, looked up): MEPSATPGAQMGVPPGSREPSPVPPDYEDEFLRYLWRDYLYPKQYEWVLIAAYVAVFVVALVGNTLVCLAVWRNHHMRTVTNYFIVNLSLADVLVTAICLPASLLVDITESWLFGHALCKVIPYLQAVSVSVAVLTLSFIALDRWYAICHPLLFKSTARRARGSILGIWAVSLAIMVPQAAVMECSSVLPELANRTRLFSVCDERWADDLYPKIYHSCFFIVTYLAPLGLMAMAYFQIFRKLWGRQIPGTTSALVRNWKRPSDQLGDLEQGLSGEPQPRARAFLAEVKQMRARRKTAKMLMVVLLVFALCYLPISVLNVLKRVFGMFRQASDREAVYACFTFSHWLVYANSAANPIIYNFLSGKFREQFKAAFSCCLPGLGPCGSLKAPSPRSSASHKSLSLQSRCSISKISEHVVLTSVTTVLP
CHO parental Ca: ATP-evoked calcium signal inhibitors, parental CHO, primary screen, counter-screen for OX1R antagonist project, cell-based, fluorescence, Fluo-8 calcium dye. inhibition, % at 5.6 µM. parental CHO-K1, ATP-induced calcium, Fluo-8 fluorescence. 330,000 compounds, 0.63% hits;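 active = inhibition above that plate's mean sample inhibition plus 3 SD, cut at about 26% in these data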;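 note: 0% = ATP-challenged DMSO wells and 100% = DMSO wells without ATP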
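Material: Parental CHO cells | Reagent: ATP | Compound dosing: Single nominal dose of 5.6 µM per compound | Detection: Intracellular calcium via Fluo-8 no-wash fluorescent dye | Read-out: % inhibition of ATP-induced calcium mobilization | Benchmarks: Low control ATP plus DMSO, high control DMSO only | Replicates: Singlicate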
GPR7 antag: GPR7 receptor antagonists, primary screen, cell-based, fluorescence, single concentration. inhibition, % at 4.4 µM. 290,000 compounds, 1.1% hits. GPR7-expressing cells, fluorescence antagonist assay. Neuropeptides B/W receptor type 1 (Homo sapiens), P48145. AID 1861, 2009; in the data active = inhibition above about 16%, passing the limit was not always enough;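 note: cells stimulated with the agonist NPW; 0% = agonist with vehicle and 100% = vehicle without agonist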
TAAR1 agonist: human TAAR1 agonists, primary screen, Fluo-8 calcium fluorescence, CHO RD-HGA16 cells; vehicle wells 0%, saturating PEA agonist 100%; activation, % at 3 µM; 360,000 compounds, 0.99% hits; AID 624467, 2012;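 active = activation above the mean activation of all test compounds in the run plus 3 SD, cut at about 38% in these data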
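Repeats: no replicates (n 1) | Material: CHO-derived RD-HGA16 cells with stable Gα16 and human TAAR1 | Technique: Kinetic Fluo-8 calcium fluorescence | Schedule: 17-24 h seeding, 75 min 37 °C dye, 30 min RT | Evaluation: % activation from peak over basal fluorescence ratio, DMSO-to-PEA scaled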
TAAR1 antagonist: human TAAR1 antagonists, primary screen, Fluo-8 calcium fluorescence, CHO RD-HGA16 cells; Trace amine-associated receptor 1 (Homo sapiens), Q96RJ0; antagonist; inhibition, % at 3 µM; 360,000 compounds, 1.5% hits;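 active = inhibition above a per-plate cutoff, the mean inhibition of test compounds on that plate plus 3 SD, cut at about 49% in these data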;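 note: 0% = DMSO plus EC80 beta-PEA response and 100% = DMSO alone without agonist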
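Test system: CHO RD-HGA16 cells bearing hTAAR1 | Reagent: β-PEA, EC80 | Compound dosing: 3 µM, single point | Schedule: Dye loading 75 min at 37 °C, then 30 min room temperature | Signal: Calcium fluorescence with Fluo-8 | Evaluation: Percent inhibition of PEA-evoked calcium signal, max/basal emission ratio | Control set: DMSO-only wells and EC80 β-PEA-stimulated wells | Repeats: Singlicate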
OX1R antag-2: antagonists of human orexin 1 receptor (OX1R). inhibition, % at 6.6 µM. AID 485270, 2010. Orexin/Hypocretin receptor type 1 (Homo sapiens), O43613. OX1R-expressing cells, FRET antagonist read-out. 330,000 compounds, 1.8% hits; in the data active = inhibition mostly above about 38%, no sharp cut-off; inactive = mostly below about 40%;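 note: 0% = agonist challenge alone and 100% = reference antagonist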
TAAR1 ag conf: human TAAR1 agonists, retest of hits, confirmation, Fluo-8 calcium fluorescence, CHO RD-HGA16 cells | shares compounds with TAAR1 agonist | scaled: DMSO 0%, maximal phenethylamine 100% | activation, % at 3 µM | 2,400 compounds, 82% hits | AID 651783, 2012;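 active = activation above a cutoff set at the run's mean compound activation plus 3 SD, cut at about 39% in these data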
Ga16 nonsel ag: nonselective calcium mobilization agonists, CHO-Ga16 cells, counter-screen for hTAAR1 agonist project, cell-based, fluorescence, CHO-Ga16 parental line. Fluo-8 calcium fluorescence; normalized to maximal ATP response, DMSO zero. AID 651787, 2012. activation, % at 3 µM. shares compounds with TAAR1 agonist. 2,400 compounds, 50% hits;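 active = activation above the run cutoff, the mean activation over all tested wells plus 3 SD, cut at about 12% in these data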;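 note: 0% = DMSO wells and 100% = maximal ATP response on the peak over basal ratio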
TAAR1 desensitize: TAAR1 desensitization by agonist hits, confirmation, counter-screen for TAAR1 agonist project, cell-based, fluorescence, tachyphylaxis. inhibition, % at 3 µM. shares compounds with TAAR1 agonist. 2,400 compounds, 46% hits. CHO RD-HGA16 hTAAR1, Fluo-8 calcium, beta-PEA response inhibition;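 active = inhibition above the run cutoff, the mean inhibition of all test compounds plus 3 SD, cut at about 49% in these data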;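 note: beta-PEA stimulus applied at its EC80; loss of beta-PEA calcium signal after compound pretreatment read as receptor desensitization; 0% = DMSO with beta-PEA at EC80 and 100% = DMSO alone without agonist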
Ga16 antag count: inhibition of ATP-evoked calcium response in CHO-Ga16 cells, counter-screen for TAAR1 agonist project, cell-based, fluorescence; shares compounds with TAAR1 agonist; CHO-Ga16 ATP-induced calcium, Fluo-8 fluorescence; inhibition, % at 3 µM; 2,400 compounds, 39% hits; AID 651952, 2012;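 active = inhibition above the plate's mean compound inhibition plus 3 SD, computed per plate, cut at about 22% in these data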;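 note: 0% = EC80 ATP with DMSO and 100% = DMSO wells without ATP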
The depositor's hits bear a star; · = no result shown. A selection: hits, their analogues and other compounds. The true share with any hit is near 4.6%.

SMILES | OX1R antag-1 | CHO parental Ca | GPR7 antag | TAAR1 agonist | TAAR1 antagonist | OX1R antag-2 | TAAR1 ag conf | Ga16 nonsel ag | TAAR1 desensitize | Ga16 antag count
Cc1ccc(C(=O)NC(=S)NNC(=O)c2ccccc2)cc1 | 10.7 | 15.4 | -5.0 | 152.6* | 102.5* | 6.7 | 122.8* | 98.5* | 96.9* | 68.7*
CN(C(=O)c1ccc(NC(=O)Cc2cccc([N+](=O)[O-])c2)cc1)C1CC1 | 3.4 | -1.4 | · | 3.4 | -4.7 | 16.0 | · | · | · | ·
CC1CC(C)CN(C(=O)c2ccc(CSc3nc4ccncc4[nH]3)cc2)C1 (centres undefined) | -31.5 | -6.3 | -2.6 | 31.7 | -4.5 | 21.2 | · | · | · | ·
Cc1c(Cl)cccc1-c1ccc(/C=N/n2cnnc2)o1 | -7.9 | -16.8 | 1.8 | 47.5* | -18.9 | 13.5 | 38.1* | 19.4* | 12.4 | 13.4
O=[N+]([O-])c1ccc2nonc2c1Nc1ccccc1 | -5.0 | -7.3 | -19.6 | 78.2* | 24.0 | 27.5* | 4.8 | 1.1 | -6.4 | 0.7
CCCCC(=O)NC(=S)NNC(=O)c1ccc(Cl)cc1Cl | · | · | -3.0 | 106.2* | 49.3* | · | 131.1* | 110.1* | 79.3* | 54.6*
COc1ccc(C(=O)C[n+]2cccc(C(N)=O)c2)cc1 | 13.1 | -6.6 | 1.7 | 0.6 | -4.2 | 9.4 | · | · | · | ·
NCCOc1ccc(C23CC4CC(CC(C4)C2)C3)cc1 | 1.9 | 7.1 | 5.0 | 81.4* | 15.5 | -2.4 | 94.0* | 59.8* | 81.4* | 76.0*
COC(=O)c1sccc1S(=O)(=O)Nc1ccc(C(O)(C(F)(F)F)C(F)(F)F)cc1 | · | · | · | 169.1* | 103.5* | · | 141.8* | 112.8* | 102.8* | 83.5*
O=C(Nc1nccs1)C1CCCN1S(=O)(=O)c1ccc(Cl)cc1 (centres undefined) | 4.8 | -16.9 | 0.8 | 4.7 | -9.5 | 22.9 | · | · | · | ·
CCNS(=O)(=O)c1ccc(S(=O)(=O)N(Cc2ccccn2)C2CCCCC2)cc1 | -10.7 | -21.9 | -9.7 | 19.0 | -7.8 | 17.8 | · | · | · | ·
CC(=O)c1c(C)[nH]c(C(=O)CN2C(=O)NC(C)(c3ccc(C)cc3)C2=O)c1C (centres undefined) | -15.5 | -7.5 | 19.8* | 85.1* | 42.3 | 0.7 | 113.2* | 55.8* | 60.0* | 36.2*
CSc1cccc(N2CC(C(=O)Nc3cccc(S(=O)(=O)N4CCCC4)c3)CC2=O)c1 (centres undefined) | -20.7 | -10.2 | · | 3.8 | 10.9 | 16.0 | · | · | · | ·
O=C(CN1C(=O)COc2ccccc21)N1CCCC1 | -2.2 | -6.7 | 9.8 | 1.9 | 7.2 | 3.5 | · | · | · | ·
COc1ccc(NC(=O)CN(C)C(=O)C2=NN(c3ccccc3)C(=O)CC2)cc1 | 0.2 | 0.8 | · | 0.9 | -5.4 | 3.5 | · | · | · | ·
